Measured values pooled from the literature.
ABL1 Q252H phosphorylated: Tyrosine-protein kinase ABL1, phosphorylated (ABL1, Homo sapiens, UniProt P00519, Q252H)
ABL1 F317I non-phosphorylated: Tyrosine-protein kinase ABL1, non-phosphorylated (ABL1, Homo sapiens, UniProt P00519, F317I)
ABL1 H396P phosphorylated: Tyrosine-protein kinase ABL1, phosphorylated (ABL1, Homo sapiens, UniProt P00519, H396P)
ABL1 E255K phosphorylated: Tyrosine-protein kinase ABL1, phosphorylated (ABL1, Homo sapiens, UniProt P00519, E255K)
ABL1 F317L non-phosphorylated: Tyrosine-protein kinase ABL1, non-phosphorylated (ABL1, Homo sapiens, UniProt P00519, F317L)

SMILES	target	assay	conditions	remaining binding [%]
O=C(c1ccc(Nc2ncc(Cl)c(-c3ccc(Cl)s3)n2)cc1)N1CCC(N2CCCC2)CC1	Tyrosine-protein kinase ABL1, non-phosphorylated (ABL1, Homo sapiens, UniProt P00519, H396P)	binding, competition with immobilised ligand	1 µM	0.35
O=C(Nc1cnc(Oc2ccc(F)cc2)nc1)N1CCc2ncccc2[C@@H]1c1ccc(F)cc1	Tyrosine-protein kinase ABL1, non-phosphorylated (ABL1, Homo sapiens, UniProt P00519, T315I)	cell-free assay, competition with immobilised ligand	1 µM	100
F[C@@H]1CCN(c2nccc(-c3cnn4ncccc34)n2)C1	Tyrosine-protein kinase ABL1 (ABL1, Homo sapiens, UniProt P00519, Y253F)	binding	1 µM	90
O=C(Nc1c[nH]nc1C(=O)NC1CCNCC1)c1cc(F)cc(F)c1	ABL1 Q252H phosphorylated	binding, competition with immobilised ligand	1 µM	99
COc1cnc(Nc2cccc(S(N)(=O)=O)c2)nc1N1CCN(c2ccccc2)CC1	ABL1 F317I non-phosphorylated	binding, competition with immobilised ligand	1 µM	94
CN(CCCC(F)(F)F)c1nccc(-c2cnn3ncccc23)n1	Tyrosine-protein kinase ABL1 (ABL1, Homo sapiens, UniProt P00519, F317I)	binding	1 µM	100
CN([C@@H]1CCc2c(CC(=O)O)c3cc(S(C)(=O)=O)ccc3n2C1)S(=O)(=O)c1ccc(F)cc1	ABL1 H396P phosphorylated	cell-free assay, competition with immobilised ligand	1 µM	78
CNC(=O)[C@@H]1CC[C@@H](n2c(-c3ccc4cnccc4c3)nc3ccc(C(=O)NCc4cccc(C(N)=O)c4)cc32)C1	ABL1 E255K phosphorylated	binding, competition with immobilised ligand	1 µM	100
CCN1CCN(Cc2ccc(C(=O)Nc3ccc(C)c(Oc4ccc5c(c4)CC(=O)N5)c3)cc2C(F)(F)F)CC1	Tyrosine-protein kinase ABL1, phosphorylated (ABL1, Homo sapiens, UniProt P00519, M351T)	binding, competition with immobilised ligand	1 µM	55
Nc1ncc2c(n1)-c1c([nH]c3ccc(C#CC4CC4)cc13)CCCC2	Tyrosine-protein kinase ABL1, phosphorylated (ABL1, Homo sapiens, UniProt P00519, F317L)	binding, competition with immobilised ligand	1 µM	88
C[C@@]1(Cc2ccc(C#N)cc2)C(=O)N(c2cc(Cl)cc(Cl)c2)c2ncc(C(=O)NC3(c4nc(C5CCC5)no4)CC3)n21	ABL1 F317I non-phosphorylated	binding, competition with immobilised ligand	1 µM	94
O=C(c1ccc(Nc2nccc(-c3cc4ccccc4s3)n2)cc1)N1CCC(N2CCCC2)CC1	ABL1 E255K phosphorylated	binding, competition with immobilised ligand	1 µM	9.9
O=C(NS(=O)(=O)c1ccc(NCC2CCOCC2)c([N+](=O)[O-])c1)c1ccc(N2CCN(Cc3ccc(C(F)(F)F)cc3-c3ccc(Cl)cc3)CC2)cc1Oc1cnc2[nH]ccc2c1	ABL1 F317L non-phosphorylated	cell-free assay, competition with immobilised ligand	1 µM	91
Cc1cnc(Nc2ccc(C(=O)N3CCC(N4CCCC4)CC3)cc2)nc1-c1cc2ccccc2s1	ABL1 H396P phosphorylated	binding, competition with immobilised ligand	1 µM	0.9
CN(C)C(=O)Cn1cc(-c2nc(C3(c4ccc(-c5cnc(N)nc5)cc4)CC3)no2)cn1	ABL1 E255K phosphorylated	binding, competition with immobilised ligand	1 µM	100
C[C@@H](c1ccc(-n2cnc3c(N)ncnc32)cc1)N1CCc2nn(C)c(Cc3ccccc3)c2C1=O	ABL1 F317L non-phosphorylated	binding, competition with immobilised ligand	0.1 µM	16
Nc1cnc(N2CCc3cc(S(=O)(=O)Nc4c(F)cc(Cl)cc4F)cc(N4CCCC4=O)c32)nc1	ABL1 Q252H phosphorylated	cell-free assay, competition with immobilised ligand	1 µM	98
N[C@@H]1CCN(c2nccc(-c3cnn4ncccc34)n2)C1	Tyrosine-protein kinase ABL1 (ABL1, Homo sapiens, UniProt P00519, E255K)	binding	1 µM	100
COc1ncc2cc3ccccc3nc2c1C#N	ABL1 F317I non-phosphorylated	cell-free assay, competition with immobilised ligand	5 µM	96
O=C(NCCCN1CCOCC1)c1ccc(Nc2nccc(-c3cc4ccccc4s3)n2)cc1	ABL1 Q252H phosphorylated	binding, competition with immobilised ligand	1 µM	58
c1cncc(-c2cccc(Nc3nccc(NC4CCCCC4)n3)c2)c1	ABL1 E255K phosphorylated	binding, competition with immobilised ligand	10 µM	14
O=C(N1CCS(=O)(=O)CC1)N1C[C@H](c2ccc(OC(F)(F)F)cc2)C[C@H](c2nc(C3CC3)no2)C1	Tyrosine-protein kinase ABL1, phosphorylated (ABL1, Homo sapiens, UniProt P00519, T315I)	cell-free assay, competition with immobilised ligand	1 µM	100
C[C@H]1CCN(c2nccc(-c3cnn4ncccc34)n2)C1	Tyrosine-protein kinase ABL1, non-phosphorylated (ABL1, Homo sapiens, UniProt P00519)	binding	1 µM	86
